PfGluPho inh = PfG6PD (Plasmodium falciparum) enzyme inhibition; PfGluPho enzyme, NADPH resazurin-diaphorase fluorescence; inhibition, % at 20 µM; actives 0.78% (n = 350,000); AID 504690;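 active = inhibition reaching at least a set limit at 20 µM in the primary screen, cut at about 59% in these data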;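 also: 0% = DMSO wells with substrate and 100% = DMSO wells lacking glucose-6-phosphate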
HKDC1 inh = inhibitors of human hexokinase HKDC1; Q2TB90; recombinant HKDC1, G6PDH/diaphorase resazurin coupled fluorescence; inhibition, % at 20 µM; actives 0.16% (n = 340,000); AID 493160;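 active = inhibition above about 35% when tested at 20 µM, limit read from the data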;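 also: plate controls were DMSO wells with enzyme for no effect and DMSO wells lacking enzyme for full effect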
Target sequence (Q2TB90 whole entry, looked up): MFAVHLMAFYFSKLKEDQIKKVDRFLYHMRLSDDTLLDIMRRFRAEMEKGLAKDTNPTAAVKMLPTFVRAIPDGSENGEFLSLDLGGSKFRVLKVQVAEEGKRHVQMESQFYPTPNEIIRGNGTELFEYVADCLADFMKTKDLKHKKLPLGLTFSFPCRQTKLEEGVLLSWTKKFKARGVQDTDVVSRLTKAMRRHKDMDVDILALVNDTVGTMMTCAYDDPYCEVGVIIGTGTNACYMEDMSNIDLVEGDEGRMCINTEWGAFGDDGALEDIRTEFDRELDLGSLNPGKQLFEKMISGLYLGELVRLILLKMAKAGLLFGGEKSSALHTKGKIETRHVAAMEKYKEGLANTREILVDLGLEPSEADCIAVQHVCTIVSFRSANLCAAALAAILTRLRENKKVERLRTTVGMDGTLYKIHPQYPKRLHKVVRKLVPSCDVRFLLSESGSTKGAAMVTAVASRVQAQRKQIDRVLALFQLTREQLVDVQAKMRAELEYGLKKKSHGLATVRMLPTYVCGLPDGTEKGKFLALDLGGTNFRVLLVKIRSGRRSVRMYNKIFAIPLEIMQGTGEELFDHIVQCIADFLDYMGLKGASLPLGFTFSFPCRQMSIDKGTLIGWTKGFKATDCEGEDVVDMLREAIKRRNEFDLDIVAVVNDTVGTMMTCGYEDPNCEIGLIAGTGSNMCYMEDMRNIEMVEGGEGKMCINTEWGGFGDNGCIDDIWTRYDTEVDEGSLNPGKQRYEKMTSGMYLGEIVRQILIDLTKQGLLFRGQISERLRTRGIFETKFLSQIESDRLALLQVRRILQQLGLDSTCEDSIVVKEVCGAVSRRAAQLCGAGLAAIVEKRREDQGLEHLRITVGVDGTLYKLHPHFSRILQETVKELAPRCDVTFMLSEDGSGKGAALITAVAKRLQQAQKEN
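System: Recombinant HKDC1 hexokinase | Amount: HKDC1 at 5 µg/mL | Reagent: Glucose with 1 mM ATP | Doses: Single 20 µM dose | Incubation: Reaction time 90 min, room temperature, protected from light | Signal: Coupled resazurin fluorescence, excitation 525 nm, emission 613 nm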
G6PDH counter-1 = counter-screen for G6PDH assay hits: L. mesenteroides G6PDH inhibition | actives 0.12% (n = 200,000) | AID 1020 | inhibition, % at 5 µM | Purified L. mesenteroides G6PDH, diaphorase/resazurin coupled fluorescence, 45 min; in the data active = inhibition above about 50%
TbHK1 inh = T. brucei hexokinase 1 inhibition | recombinant TbHK1, G6PDH-coupled NADH A340 | inhibition, % at 10 µM | actives 0.11% (n = 220,000) | AID 1430;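 active = inhibition of 50% or more in the single-dose primary screen; inactive = inhibition below 50%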
Diaphorase inh = inhibits diaphorase or chemically oxidizes, flagging diaphorase assay artifacts. diaphorase resazurin-to-resorufin fluorescence, NADH, 16 min; bacterial (C. kluyveri) enzyme, not human. AID 1217. inhibition, % at 20 µM. actives 0.69% (n = 190,000);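 active = primary screen inhibition at 20 µM above a set limit, cut at about 50% in these data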;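 also: plate controls were DMSO with full reaction for no effect and wells lacking NADH for full effect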
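Assay system: diaphorase enzyme from Clostridium kluyveri; Input: enzyme working solution with 0.14 U/mL diaphorase; Timing: 16 min at room temperature; Technique: resorufin fluorescence, excitation 544 nm, emission 590 nm; Benchmarks: positive control minus NADH, DMSO neutral control.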
G6PDH counter-2 = counter-screen for TbHK1 inhibitors: Leuconostoc G6PDH inhibition; shares compounds with TbHK1 inh; purified G6PDH, NADH absorbance, 1 h; inhibition, % at 10 µM; actives 7% (n = 210); AID 2516;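 active = at least 50% inhibition in the glucose-6-phosphate dehydrogenase coupled counterscreen; inconclusive = no clear call, values can overlap the other calls; inactive = inhibition below 50%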
TbHK1 rescreen = T. brucei hexokinase 1 inhibition, rescreen | shares compounds with TbHK1 inh | recombinant TbHK1, G6PDH-coupled NADH A340 absorbance | inhibition, % at 10 µM | actives 10% (n = 210) | AID 2560;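 active = inhibition of at least 50% in both of the two screening runs; inconclusive = at least 50% in one run, below 50% in the other; inactive = inhibition below 50% in both runs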;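 also: 0% and 100% set by the maximum and minimum signal control wells on each plate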
* = called active by the depositor; ? = inconclusive; . = no result given. Shown are actives, neighbours in structure and some others; about 1.2% of the full set was active somewhere.

SMILES	PfGluPho inh	HKDC1 inh	G6PDH counter-1	TbHK1 inh	Diaphorase inh	G6PDH counter-2	TbHK1 rescreen
Nc1nonc1C(=O)NCCNC(=O)c1ccc(Cl)c(Cl)c1	0	-5	.	.	.	.	.
O=c1c2ccccc2nc2sc3ccccc3n12	-4	1	0	-14	16	.	.
CCC1(C)Cc2c(C#N)c(N)sc(=S)c2CO1 (stereo not drawn)	32	10	14	83*	14	73*	?
NC(=O)C1CCN(C2CC(=O)N(c3cccc(F)c3)C2=O)CC1 (stereo not drawn)	11	-6	-2	61*	3	-1	2
Cc1ccc(Nc2cc(=O)oc3ccccc23)c(C)c1	-4	3	1	55*	8	8	4
CCC(C)COC(=O)C(C#N)c1nc2ccccc2nc1N1CCCCC1 (stereo not drawn)	29	9	8	56*	34	-12	18
O=C(N/N=C/c1cc(Cl)c(O)c(Cl)c1)c1cc2c(ccc3ccccc32)o1	-4	11	.	.	.	.	.
Cn1c(SCc2ccc(C#N)cc2)nnc1-c1cccc(Cl)c1	-2	-9	4	55*	9	-12	20
CCOC(=O)c1c(C)[nH]c(C)c1S(=O)(=O)NCC1CCN(Cc2ccccc2OC)CC1	-4	-4	.	.	.	.	.
CCCCCCn1c(N2CCN(c3cccc(Cl)c3)CC2)nc2c1c(=O)[nH]c(=O)n2C	0	-3	-2	59*	22	-50	14
O=C(Nc1ccc2c(c1)OCO2)C1CCCN(S(=O)(=O)c2cccs2)C1 (stereo not drawn)	27	5	14	55*	7	2	-5
CC(C)N(C(=O)Cn1cc(S(=O)(=O)CC(=O)Nc2ccccc2)c2ccccc21)C(C)C	-9	4	.	.	.	.	.
O=C(Nc1ccc2c(c1)OCCO2)C1CCCN(S(=O)(=O)c2cccs2)C1 (stereo not drawn)	26	-3	13	58*	8	-1	-3
CCCN1C2CCCC1CC(NC(=O)c1cc(OC)cc(OC)c1)C2 (stereo not drawn)	9	-4	.	.	.	.	.
CCOc1ccc(N2CC(=O)N/C2=N\c2nc(C)cc(C)n2)cc1	-20	5	3	69*	17	-9	-8
C/C(Cl)=C/Cn1c(=O)c2c(nc(Br)n2Cc2ccccc2)n(C)c1=O	0	-1	22	58*	12	-5	4
CC(=O)C1C(c2ccc(F)cc2)NC(=O)NC1(O)C(F)(F)F (stereo not drawn)	-15	2	3	51*	8	-6	3
CC1CCC(NC(=O)c2ccc(CS(=O)(=O)Cc3ccccc3F)o2)CC1 (stereo not drawn)	-10	-10	6	61*	18	-4	7
Cc1ccc(C)c(N(CC(=O)N/N=C/c2ccc(-c3ccc([N+](=O)[O-])cc3)o2)S(=O)(=O)c2ccccc2)c1	-5	6	2	-11	15	.	.
CCCCCCc1nc2nc(Cl)c(Cl)nc2[nH]1	15	.	.	.	.	.	.
COc1ccc(OC)c(NC(=O)CCNC(=O)N2CC(=O)Nc3ccccc32)c1	-11	.	.	.	.	.	.
Cc1occc1-c1nnc(SCC(=O)N2CCOCC2)n1CCc1ccccc1	6	-5	-20	54*	20	-10	-2
COC(=O)c1ccccc1NC(=O)CCS(=O)(=O)c1ccc(Br)cc1	12	-6	1	62*	28	-6	67*
Cn1c(=O)c2c(ncn2CC(=O)N2CCN(S(=O)(=O)c3ccccc3)CC2)n(C)c1=O	-1	-8	.	.	.	.	.
COc1ccc(C(=O)NCc2ccccc2CN2CCCC2)cc1S(=O)(=O)Nc1ccc(C)cc1	-3	1	.	.	.	.	.
SMILES	PfGluPho inh	HKDC1 inh	G6PDH counter-1	TbHK1 inh	Diaphorase inh	G6PDH counter-2	TbHK1 rescreen
C/C(=N\NC(=O)c1cc(-c2cccc(OC(C)C)c2)nc2ccccc12)c1cccnc1	14	4	.	.	.	.	.
CNC(=O)c1cc2c(ccc3ccccc32)o1	-3	0	1	-13	15	.	.
CC(=O)Nc1ccc(NC(=O)C(C)OC(=O)CCCN=C2NS(=O)(=O)c3ccccc32)cc1 (stereo not drawn)	-14	-3	.	.	.	.	.
O=S(=O)(Nc1cccc2ccccc12)c1cccs1	34	5	.	.	.	.	.
CCS(=O)(=O)N1CCC(C(=O)Nc2cc(C)ccc2O)CC1	5	7	.	.	.	.	.
Cc1nc2nc(-c3ccccc3)cc(=O)n2[nH]1	3	-3	12	55*	7	-3	1
Cn1c(=O)[nH]c(=O)c2c1nc(N1CCCCC1)n2CCOc1ccccc1	5	1	-2	55*	13	4	2
O=C1CC(C(=O)NCc2ccccc2)C2(CCCC2)O1 (stereo not drawn)	1	-8	5	55*	-1	1	2
COc1cccc2c(=O)c(C(=O)NCc3cccs3)c[nH]c12	-13	2	8	53*	1	-13	-22
COc1ccc(C(C)=O)cc1CC(=O)Nc1cccc(S(=O)(=O)N2CCOCC2)c1	-6	4	.	.	.	.	.
C=CCNc1ncnc2c1cnn2-c1cccc(C)c1	19	2	16	1	14	.	.
COc1cccc(C2=NOC(C(=O)Nc3cc(OC)c(OC)c(OC)c3)C2)c1 (stereo not drawn)	0	-2	2	65*	16	-8	-2
Cc1ccc(Cn2c(-n3nc(C)cc3C)nc3c2c(=O)[nH]c(=O)n3C)cc1	11	-8	0	56*	13	-11	0
COc1ccc(-c2nc(C3CCCCC3)no2)cc1OC	-1	-6	-4	64*	20	-12	-5
CCNC(=S)Nc1cccc(F)c1C	15	-6	3	-2	4	.	.
Cc1ccc(N2C(=O)CSC2c2cccnc2)cc1F (stereo not drawn)	-3	-15	2	55*	0	-2	2
CCc1ccc(S(=O)(=O)/N=C2\C=CC(=O)c3ccccc32)cc1	.	.	44	-3	28	.	.
C/C(=N\Nc1ccc(Cl)cc1)c1ccncc1	55	-3	.	.	.	.	.
CCN(C(=O)CN1CCCCCC1)c1c(N)n(Cc2ccccc2)c(=O)[nH]c1=O	-3	2	.	.	.	.	.
COc1ccc(S(=O)(=O)NNC(=O)C(=O)NNc2ccccn2)cc1	-5	-22	.	53*	.	-16	10
COc1ccc2nc(N3C(=O)/C(=C/c4ccc(Cl)cc4)NC3=S)sc2c1	-16	20	5	50*	5	-108	-23

High-throughput results: PubChem BioAssay, several laboratories
